Assays:
[1] = system: HEL; assay: Cytostatic concentration required to inhibit HEL cell proliferation measured at day 4; format: functional; conditions: Homo sapiens, 96 h
Summary of the method: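 Growing, subconfluent HEL cells were exposed to different compound concentrations, then trypsinized and counted with a Coulter counter. The 50% value was the concentration reducing cell number by 50% relative to untreated cells.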

[2] = system: HEL; assay: Minimal cytotoxic concentration required to cause a microscopically visible alteration of HEL cell morphology as measured at day 7 postinfection; format: functional; conditions: Homo sapiens, 168 h
Summary of the method: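 MCC was assessed within the antiviral assay on confluent HEL monolayers exposed to varying compound concentrations. It was taken at day 7 as the lowest concentration giving microscopically visible cytotoxicity (altered morphology).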

[3] = system: HEL; assay: Effective concentration required to inhibit HCMV Davis strain-induced cytopathicity in human embryonic lung (HEL) fibroblast cell cultures at day 7 of postinfection; format: functional, cell-based; conditions: 168 h
Summary of the method: (§1)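 Confluent HEL fibroblast monolayers were infected with 100 PFU of HCMV per well and adsorbed for 1-2 h. Residual virus was removed, and cells were kept in MEM with 2% inactivated FCS, 1% L-glutamine and 0.3% sodium bicarbonate plus varying compound concentrations. Cytopathicity was scored at day 7, and EC50 was the concentration reducing virus-induced CPE by 50% versus untreated control.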

[4] = system: HEL; assay: Effective concentration required to inhibit HCMV AD169 strain-induced cytopathicity in human embryonic lung (HEL) fibroblast cell cultures at day 7 of postinfection; format: functional, cell-based; conditions: 168 h; summary of the method: as §1

Structure (SMILES)	CC50 [1]	MCC [2]	EC50 [3]	EC50 [4]
CCCCCCCCCCCCCCc1cc2cn(C3CCC(CO)O3)c(=O)nc2o1 (stereo not drawn)	> 200 µM	200 µM	40 µM	25 µM
CCCCCCCCc1cc2cn(C3CCC(CO)O3)c(=O)nc2o1 (stereo not drawn)	112 µM	20 µM	3 µM	2.5 µM
CCCCCCc1cc2cn(C3CCC(CO)O3)c(=O)nc2o1 (stereo not drawn)	143 µM	200 µM	> 50 µM	32 µM
CCCCCCCCCCCc1cc2cn(C3CCC(CO)O3)c(=O)nc2o1 (stereo not drawn)	> 200 µM	50 µM	1.2 µM	1.4 µM
CCCCCCCCCc1cc2cn(C3CCC(CO)O3)c(=O)nc2o1 (stereo not drawn)	> 200 µM	58 µM	1.3 µM	1.2 µM
CCCCCCCCCCc1cc2cn(C3CCC(CO)O3)c(=O)nc2o1 (stereo not drawn)	> 200 µM	> 20 µM	3.2 µM	2.6 µM
CCCCCCCCCCCCc1cc2cn(C3CCC(CO)O3)c(=O)nc2o1 (stereo not drawn)	> 200 µM	200 µM	5 µM	3.7 µM
Nc1ccn(C[C@@H](CO)OCP(=O)(O)O)c(=O)n1 [CIDOFOVIR]	158 µM	> 150 µM		
O=C(O)P(=O)(O)O [FOSCARNET]	500 µM	> 400 µM	62 µM	53 µM
Nc1nc2c(ncn2COC(CO)CO)c(=O)[nH]1 [GANCICLOVIR]	> 150 µM	> 150 µM	3.9 µM	2.7 µM
